Assay type in all cases: functional, Homo sapiens
Assay [1] deals with SW480. Briefly: Cell cycle arrest in SW480 cells by accumulation at S phase at 50 uM after 24 hrs by propidium iodide staining. The procedure, abridged:
(§1)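 SW480 human colorectal cancer cells (ATCC) grown in DMEM with 10% FBS, penicillin/streptomycin in 60 mm dishes; medium replenished at 80% confluence. Monolayers exposed 24 h to 0, 25, 50, 75 or 100 µM (DMSO stock, 0.1% DMSO final). Adherent plus floating cells fixed in PBS-methanol (1:2) ≥18 h at 4 °C, stained 30 min with 50 µg/mL PI plus RNase A.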

For assay [2], the system named is SW480. As to the kind of experiment: Cell cycle arrest in SW480 cells by accumulation at G1 phase at 75 uM after 24 hrs by propidium iodide staining. The procedure, abridged:
as §1

The test system of assay [3] is SW480. Briefly: Cell cycle arrest in SW480 cells by accumulation at G2/M phase at 100 uM after 24 hrs by propidium iodide staining. The procedure, abridged:
as §1

For assay [4], the system named is SW480. As to the kind of experiment: DNA damage assessed as accumulation in subG1 level of cell cycle arrest in SW480 cells at 100 uM after 24 hrs by propidium iodide staining. The procedure, abridged: as §1
For assay [5], the system named is SW480. Briefly: Cell cycle arrest in SW480 cells by accumulation at G2/M phase at 75 uM after 24 hrs by propidium iodide staining. The procedure, abridged:
as §1

Assay [6] concerns SW480. As to the kind of experiment: DNA damage assessed as accumulation in subG1 level of cell cycle arrest in SW480 cells at 75 uM after 24 hrs by propidium iodide staining. The procedure, abridged: as §1
For assay [7], the system named is SW480. Briefly: Cell cycle arrest in SW480 cells by accumulation at G2/M phase at 25 uM after 24 hrs by propidium iodide staining. The procedure, abridged: as §1
Assay [8] relates to SW480. As to the kind of experiment: DNA damage assessed as accumulation in subG1 level of cell cycle arrest in SW480 cells at 50 uM after 24 hrs by propidium iodide staining. The procedure, abridged:
as §1

Assay [9] has as its system SW480. As to the kind of experiment: Cell cycle arrest in SW480 cells by accumulation at G1 phase at 100 uM after 24 hrs by propidium iodide staining. The procedure, abridged:
as §1

For assay [10], the system named is SW480. As to the kind of experiment: Cell cycle arrest in SW480 cells by accumulation at G1 phase at 50 uM after 24 hrs by propidium iodide staining. The procedure, abridged: as §1
Assay [11] concerns SW480. As to the kind of experiment: DNA damage assessed as accumulation in subG1 level of cell cycle arrest in SW480 cells at 25 uM after 24 hrs by propidium iodide staining. The procedure, abridged: as §1
For assay [12], the system named is SW480. As to the kind of experiment: Cell cycle arrest in SW480 cells by accumulation at S phase at 75 uM after 24 hrs by propidium iodide staining. The procedure, abridged: as §1
The subject of assay [13] is SW480. Briefly: Cell cycle arrest in SW480 cells by accumulation at G2/M phase at 50 uM after 24 hrs by propidium iodide staining. The procedure, abridged:
as §1

In assay [14] the test system is SW480. Briefly: Cell cycle arrest in SW480 cells by accumulation at S phase at 100 uM after 24 hrs by propidium iodide staining. The procedure, abridged:
as §1

For assay [15], the system named is SW480. Briefly: Cell cycle arrest in SW480 cells by accumulation at S phase at 25 uM after 24 hrs by propidium iodide staining. The procedure, abridged: as §1
Assay [16] has as its system SW480. As to the kind of experiment: Cell cycle arrest in SW480 cells by accumulation at G1 phase at 25 uM after 24 hrs by propidium iodide staining. The procedure, abridged:
as §1

The results in this text go back to ChEMBL document CHEMBL1139209, “Cytotoxic constituents of the stems of Cinnamomum subavenium” (2007).

Each structure is given as a SMILES string.

As for `CCCCCCCCCCCCC/C=C1\C(=O)O[C@@](C)(OC)[C@@H]1O` [SUBAMOLIDE A], the Activity turned out to be 41% in assay [1]; 45% in assay [2]; 17.7% in assay [3]; 64.4% in assay [4]; 13% in assay [5]; 27.3% in assay [6]. The Activity was 12.2% in [7]; 25.4% in assay [8]; 52.6% in assay [9]; 46.3% in [10]; 8.5% in [11]; 42% in assay [12]. In addition, the Activity amounted to 12.8% in [13], 29.8% in assay [14], 39.6% in assay [15] and 48.2% in assay [16].
For the compound `C=C1C=C(C(CCCCCCCCCCCCCC)OC)C(=O)O1` (stereo not drawn) [SUBAMOLIDE C], the Activity was 41.2% in assay [1]; 44.5% in assay [2]; 19.3% in [3]; 38.8% in assay [4]; 12.4% in assay [5]; 34.6% in assay [6]. In addition, the Activity in assay [7] was 9.8%; in assay [8] it was 11%; in assay [9], 47.8%; in [10] it was 47.6%; in [11], 6.1%; in assay [12], 43.1%. In addition, the Activity in assay [13] is listed as 11.3%; in assay [14], 33%; in assay [15], 45.8%; in assay [16] it was 44.4%.
Turning to `CCCCCCCCCCCCC/C=C1/C(=O)O[C@@](C)(OC)[C@@H]1O` [SUBAMOLIDE B], the Activity in [1] is recorded as 38.8%; in assay [2], 45.8%; in [3], 16.6%; in assay [4], 71%; in assay [5] it was 20.8%; in assay [6], 47.2%. Further, the Activity was determined as 6.4% in assay [7]; 23.7% in assay [8]; 46% in [9]; 44.2% in assay [10]; 6.6% in assay [11]; 33.4% in [12]. Further, the Activity in assay [13] is reported as 16.9%; in [14], 37.4%; in [15], 46%; in assay [16], 47.7%.
In the case of `CCCCCCCCCCCCC/C=C(/C(=O)OC)[C@H](O)C(C)=O` [SECOSUBAMOLIDE], the Activity is given as 40.6% in assay [1]; 49% in assay [2]; 17.6% in assay [3]; 51.8% in assay [4]; 12.8% in assay [5]; 23.4% in [6]. Also, the Activity in [7] stood at 13.4%; in [8], 9.1%; in assay [9] it was 47.9%; in assay [10], 47.9%; in [12], 38.3%; in [13], 11.4%. The Activity in assay [14] worked out at 34.5%; in assay [15], 39.5%; in assay [16] it was 47.1%.
